Compound activity: PubChem, several laboratories
GRIN3A LBD mod = binders of NR3A ligand-binding domain, primary screen, biophysical, differential scanning fluorimetry, uHTS | Glutamate receptor ionotropic, NMDA 3A (GRIN3A) ligand-binding domain | Tm shift relative to glycine control, % at 25 µM | 2.5% of 340,000 active | NR3A LBD differential scanning fluorimetry, Tm shift; 0% = protein alone, 100% = glycine-bound protein;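 active = melting temperature shift of at least 10% of the positive control shift, at one fixed dose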
ZTA counter = counter-screen for EBNA-1 inhibitors: inhibitors of Epstein-Barr virus ZTA | P03206 | ZTA-DNA binding, fluorescence polarization | inhibition, % at 11 µM | 0.15% of 320,000 active | AID 2234; in the data active = inhibition above about 33%
Target sequence (P03206 whole entry, looked up): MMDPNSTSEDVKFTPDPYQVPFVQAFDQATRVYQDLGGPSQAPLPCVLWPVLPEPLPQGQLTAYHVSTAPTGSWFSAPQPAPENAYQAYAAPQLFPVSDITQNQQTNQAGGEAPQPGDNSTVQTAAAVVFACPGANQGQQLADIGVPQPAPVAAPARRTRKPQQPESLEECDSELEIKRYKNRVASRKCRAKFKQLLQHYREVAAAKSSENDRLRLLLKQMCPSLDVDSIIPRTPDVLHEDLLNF
FID counter = compounds displacing fluorescent DNA intercalator, primary screen, artefact control for HCV NS3 helicase inhibitor project, biochemical, FID fluorescence. inhibition, % at 7.9 µM. 0.17% of 290,000 active. DNA fluorescent intercalator displacement; in the data active = inhibition above about 37%;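 note: higher means more ethidium bromide displaced from hairpin DNA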
EBNA-1 inh = EBNA-1 DNA-binding inhibitors, primary screen, biochemical, fluorescence polarization; 0.34% of 300,000 active; inhibition, % at 14.8 µM; in the data active = inhibition above about 28%
NS3 helicase inh = inhibitors of HCV NS3 helicase, primary screen, biochemical, Cy5 molecular beacon fluorescence; inhibition, % at 10.9 µM; Hepatitis C virus NS3 helicase; 0.56% of 290,000 active; AID 1800, 2009; NS3 helicase DNA unwinding;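 active = inhibition above the mean of all tested compounds plus 3 SD, set per campaign, cut at about 35% in these data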
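test system = hepatitis C virus NS3 helicase domain fragment enzyme | reagent = annealed dual-labelled DNA beacon duplex, ATP-started | times = 1 h at 25 °C | detection = Cy5 fluorescence, 0 and 60 min reads | read-out basis = percent inhibition from t60/t0 fluorescence ratio | control set = DMSO and thioflavine S | replication = one well per compound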
FGF22 binding = binders of human FGF22 protein, primary screen, FGF22 synaptogenesis inhibitor project, biophysical, thermal shift, single point. 1.5% of 340,000 active. activity (Tm shift, normalised), % at 9.99 µM. Fibroblast growth factor 22 (Homo sapiens), Q9HCT0. recombinant FGF22 thermal shift, SYPRO orange fluorescence; percent of sucrose octasulfate shift, DMSO zero. AID 651658, 2012;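 active = mean Tm shift, scaled 0 neutral to 100 positive control, at about 1.3% or above, every replicate too, limit read from the data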
Target sequence (Q9HCT0 whole entry, looked up): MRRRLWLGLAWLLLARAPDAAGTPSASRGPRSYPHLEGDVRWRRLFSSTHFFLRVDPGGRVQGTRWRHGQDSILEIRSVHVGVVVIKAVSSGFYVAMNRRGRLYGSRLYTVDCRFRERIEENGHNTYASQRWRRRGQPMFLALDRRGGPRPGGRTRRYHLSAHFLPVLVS
Hits are given with their value; . = inactive; / = no result shown. Most compounds without a hit are left out; they make up all but 3.6% or so of the library.

SMILES	GRIN3A LBD mod	ZTA counter	FID counter	EBNA-1 inh	NS3 helicase inh	FGF22 binding
Cc1ccc(N2C(=O)C3C4C=CC(CNC(=S)Nc5cccc(Cl)c5)(O4)C3C2=O)cc1 (stereo unspecified)	20.3	.	.	.	.	.
O=C1NC(=Nc2ccc(Cl)cc2)/C(=C/c2ccco2)S1	.	.	.	.	.	.
O=C(Nc1ccc(-c2noc(-c3cccs3)n2)cc1)c1cccnc1	28	.	.	.	.	/
COc1ccc(NC(=O)Nc2ccc3c(c2)CC(=O)N([C@H](C)CO)C[C@H](C)[C@@H](CN(C)C(=O)Nc2ccc(F)cc2)O3)cc1	/	/	/	/	/	.
C#CCN1C(=O)S/C(=C/c2cc(C)n(CC)c2C)C1=O	33.1	.	.	.	.	/
CCOC(=O)COn1c(-c2cccc(Cl)c2)nc2ccc([N+](=O)[O-])cc21	.	.	.	.	.	/
O=C(Nc1cccc(S(=O)(=O)N2CCCCC2)c1)c1ccccc1NS(=O)(=O)c1ccc(F)cc1	18	.	.	.	.	.
C[C@H](NC(=O)c1ccc(Cl)cc1)C(=O)NCCc1ccc(S(N)(=O)=O)cc1	.	.	.	.	.	44
O=C(N/N=C/c1ccc(OC(F)F)cc1OC(F)F)c1cccc(S(=O)(=O)N2CCOCC2)c1	.	.	.	.	.	44
CNC(=S)Nc1cccc([N+](=O)[O-])c1	.	.	.	.	.	.
CCOc1cc(N2CCOCC2)c(OCC)cc1NC(=S)NCCCOC	.	.	.	.	.	43
COc1ccc2c3c(n(C)c2c1)[C@@H](CO)N(Cc1ccc(Cl)cc1)CC31CCN(C(=O)NC(C)C)CC1	/	/	/	/	/	.
CC(C)(O)C#Cc1ccc(C(=O)N2CCN(c3ccccc3)CC2)cc1	.	.	.	.	.	43
COc1ccc2sc(-c3ccc(S(C)(=O)=O)cc3)c(C#CCO)c2c1	.	/	/	/	/	.
COc1ccccc1NC(=O)N[C@@H]1CC[C@@H](CC(=O)NCc2ccc(Cl)c(Cl)c2)O[C@@H]1CO	/	/	/	/	/	.
CC(=O)c1ccc(NC(=O)C(C)OC(=O)c2ccc(NS(=O)(=O)c3ccc(F)c(F)c3)cc2)cc1 (stereo unspecified)	11.2	.	.	.	.	/
O=C(NC1CCCCC1)C(c1cccs1)N(Cc1cccs1)C(=O)c1cccs1 (stereo unspecified)	.	.	.	.	.	/
O=C(Nc1ccc2c(c1)OCCO2)c1ccc(Cl)c(Cl)c1	.	.	.	.	.	.
O=C(/C=C1\SC(=O)N(CC(=O)Nc2ccc(Cl)cc2)C1=O)Nc1ccc(F)cc1	36	.	.	.	.	.
C[C@H]1CN([C@@H](C)CO)C(=O)c2cc(C#CC3CC3)cnc2O[C@H]1CN(C)C(=O)CC1CC1	/	/	/	/	/	.
O=C(O)c1cccc(-c2ccc(/C=c3/sc4nc5ccccc5n4c3=O)o2)c1	.	.	.	.	.	.
COc1ccc2c(C#CCCO)c(-c3ccc(S(C)(=O)=O)cc3)sc2c1	.	/	/	/	/	44.7
O=C(NNC(=O)c1cccs1)c1cccc(F)c1	.	.	.	.	.	.
CCCCOc1ccc(C(=O)NCC(=O)OC2CCOC2=O)cc1 (stereo unspecified)	.	.	.	.	.	/
Cc1[nH]c2ccc(F)cc2c1CCN(Cc1ccco1)C(=S)NC(C)(C)C	.	.	.	.	.	43.1
O=C(NN1C(=O)/C(=C/C=C/c2ccccc2)SC1=S)c1ccncc1	.	.	.	.	.	.
CCN1CCN(C(=O)Nc2cccc3ccccc23)CC1	.	.	.	.	.	/
COc1ccccc1-c1noc(CSc2nc(N)cc(=O)[nH]2)n1	.	.	.	.	.	43.0
O=c1c2ccccc2oc2ccc(-c3ccc4cc[nH]c4c3)cc12	26.0	/	/	/	/	/
